The results in this text go back to the EternaBench riboswitch data.

This data set relates to MS2 coat protein. As to the kind of experiment: apparent Kd, MS2 coat protein; higher = weaker binding; RNA-MaP array; FMN 200 µM where present. A digest of the protocol: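 Green signal was scaled to red-channel RNA signal and control-cluster median Fmax, and the apparent Kd was taken as the median of filtered per-cluster binding-curve fits. The binding series used SNAP-549-labelled MS2 coat protein from 0.7 or 1.5 nM, doubling to 3 µM, on designs transcribed by stalled E. coli RNA polymerase on Illumina sequencing-chip clusters. Each series ran without and then with constant ligand in 100 mM Tris-HCl pH 7.5, 80 mM KCl, 4 mM MgCl2, BSA, DTT, yeast tRNA and Tween-20.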

Where [1] appears, read: designed as: OFF switch for flavin mononucleotide, no ligand.
Setting [2] is: ligand present: flavin mononucleotide, designed as: OFF switch for flavin mononucleotide.
The mark [3] stands for this setting: designed as: ON switch for flavin mononucleotide, no ligand.
[4] abbreviates: ligand present: flavin mononucleotide, designed as: ON switch for flavin mononucleotide.

With “AACAAACAUGAGGAUCACCCAUGUGAGGAUAUCGAAACAACAAACAACAAACAACAAACGAGAAGGCGCAACAA”, the “apparent Kd” value reads like this: under setting [1], 29.1 nM; under setting [2], 27.6 nM.
Regarding “GUAAUUAUAUAGGAUAUCGAUUUUAUUAUUUAACGAGAAGGAUGAACAUGAGGAUCACCCAUGUGGUAUCAUGG”, the “apparent Kd” value was determined as 164 nM under setting [1] and 177 nM under setting [2].
As to “ACUAGAUGAGGAUAUGCAUAUUUUCGUGUUCUUCUAGAUUAACAUGAGGAUCACCCAUGUAGAAGGCGUCUGGU”, the “apparent Kd” value under setting [1] was 30.7 nM and the “apparent Kd” value under setting [2] stood at 62 nM.
For the sequence “GAAUAGGCAGGAUAUACAUGAGGAUCACCCAUGUGCUUGCGAUAGGCACGUGAACAACGUAGAAGGGCCUUAAC”, the “apparent Kd” value amounted to 33.2 nM under setting [1] and 149 nM under setting [2].
In the case of “CAGUGUAGUUAGGAUAUCGGGUCGGUUGGGCGCUGAGAAGGAACUACAUGAGGAUCACCCAUGUGGGCUCUUCU”, the “apparent Kd” value is, setting by setting: under setting [1], 19.5 nM; under setting [2], 37.1 nM.
Turning to “GGAUAGGACAGAGGAUAUACGUGCUAGAGAUACUAGCAAAAUUUCCUCACAUGAGGAUCACCCAUGUAGAAGGCUGUCCUAUGG”, the “apparent Kd” value under setting [1] is 16.6 nM and the “apparent Kd” value under setting [2] amounted to 402 nM.
Consider “AACUCGUCAGGAUAUGCGCGCAGUUACUGCGCUUCGCAAUUGCAGAAGGGACAUGAGGAUCACCCAUGUAGGUC”, for which the “apparent Kd” value worked out at 42 nM under setting [1] and 45.4 nM under setting [2].
“UUAUUAAAUGUAGGAUAUGCAUAUUAUUAUUAUGCAGAAGGACAUGAGGAUCACCCAUGUAUAUUAUUAUUAUAUAUUAUAUAU”: the “apparent Kd” value under setting [1] was determined as 32.5 nM and the “apparent Kd” value under setting [2] was found to be 71.3 nM.
The corresponding values for “UUCAUGUGAGGAUAUGCGGCACCAGGUGGGCCUGGCGCUGAGCAGAAGGCACAUGAGGAUCACCCAUGUGCUCC” are 29.7 nM and 56.7 nM.
Regarding “UACAGCUUGACAGGAUAUACAUCACUGCGAAAGCAGUGUAUCUUAAUAACAUGAGGAUCACCCAUGUAGAAGGGUCGAGCUGUA”, the “apparent Kd” value runs as follows: under setting [1], 19.8 nM; under setting [2], 35.9 nM.
In the case of “GAGAAGUCAGGAUAUGCUGCUCGUCACUUGCGUGAUGAGUAGCAGAAGGGACAUGAGGAUCACCCAUGUAAAGC”, the “apparent Kd” value by setting is: under setting [1], 47.3 nM; under setting [2], 53.6 nM.
Consider “AUCAUGAGAGGAUAUACAUGAGGAUCACCCAUGUGGUCAUCUCCACGGGCUCAAUUACGUAGAAGGCUCAUUUG”, for which the “apparent Kd” value under setting [1] turned out to be 18 nM and the “apparent Kd” value under setting [2] is 66.2 nM.
For the sequence “AGGGUUGUGCUAGGAUAUCCAGGUUUGCAACAAGGAGAAGGAGCACAUGAGGAUCACCCAUGUUCUCAAAGGCCAUGGCAAUAU”, the “apparent Kd” value under setting [1] was 12.4 nM and the “apparent Kd” value under setting [2] stood at 56.3 nM.
As for “UGAGACCUCACAGGAUAUGCUGGACUUUGUCCAGCAGAAGGGUGAAAACAUGAGGAUCACCCAUGUAUGGUCUCCAAAUUUAAA”, the “apparent Kd” value under setting [3] came out at 187 nM and the “apparent Kd” value under setting [4] was 13.6 nM.
For the sequence “GCUAUAGCGGAGGAUAUCCCGAAAAGAAGUUUAGGAGAAGGCCGCACAUGAGGAUCACCCAUGUGAGUCCGCAA”, the “apparent Kd” value under setting [1] stood at 22.7 nM and the “apparent Kd” value under setting [2] amounted to 119 nM.
With “GCGUGCGAUAGGACGUCUGAGGGCAGAAGGCACAUGAGGAUCACCCAUGUAACGAUCUCUUCAAGUGAGGAUAUGUGCUCAUUG”, the “apparent Kd” value under setting [1] amounted to 29.7 nM and the “apparent Kd” value under setting [2] was 114 nM.
In the case of “CUCGUGUGAGGAUAUGCGGGCGGGCGCGUUUGUGUUUGUUUGUAGAAGGUACAUGAGGAUCACCCAUGUGCUGG”, the “apparent Kd” value is, setting by setting: under setting [1], 24 nM; under setting [2], 80.9 nM.
Turning to “ACACUGCGAGGAUAUACAUGAGGAUCACCCAUGUGUCGGCAGGUACGGUAGCACUAGUGUAGAAGGCGCAUUGG”, the “apparent Kd” value is, setting by setting: under setting [1], 24.6 nM; under setting [2], 42 nM.
As for “ACGUCUUAGUAGAAGGGACAUCGGCUGGUAAGCAUCAUCUCCUUCUCACAUGAGGAUCACCCAUGUCAGGAUAUACUAAGAUAC”, the “apparent Kd” value worked out at 12.9 nM under setting [1] and 38.7 nM under setting [2].
As for “UAAUAUUUAUGAUAUUAUUACAUUAGAAGGCUAUACAUGUGGAUACAUGAGGAUCACCCAUGUAUAGAGGAUAUAGACAUAUAU”, the “apparent Kd” value under setting [1] is 357 nM and the “apparent Kd” value under setting [2] turned out to be 537 nM.
The corresponding values for “UGUCGGAGCAGAGGAUAUUACAUGAGGAUCACCCAUGUAUGAACAAAUAGCUGGAAACAGCAAUGUAAGAAGGCUGCUCCGACA” are 5.82 nM and 7.45 nM.
On to “AGGCAGGACCAGAAGGACAUGAGGAUCACCCAUGUAGGAUAUGGGCGUGGUUUAUGGGUACCUGGGAGAAUGACUGGGUUGUCA”, for which the “apparent Kd” value runs as follows: under setting [3], 363 nM; under setting [4], 29.4 nM.
With “GUCAAGUGAGGAUAUGAUUGUACGGCAGACUAGCGUCUGCAUCAGAAGGCACAUGAGGAUCACCCAUGUUUGUC”, the “apparent Kd” value by setting is: under setting [1], 19.1 nM; under setting [2], 16.9 nM.
As to “GUAAAUCAUGUAGGAUAUGCAUGGCGAAGCUACGCAGAAGGACAUGAGGAUCACCCAUGUCUCUCCGUCUGCGUACAGACGGAG”, the “apparent Kd” value was 27.4 nM under setting [1] and 188 nM under setting [2].
In the case of “GAUCCUUCUGUUAGGAUAUGCUUUGGGCUUCCGCAGUAGAAGGAACAUGAGGAUCACCCAUGUCCGAUGCCGUC”, the “apparent Kd” value by setting is: under setting [1], 74.6 nM; under setting [2], 101 nM.
For “GUGACGAAUGUAGGAUAUGCUGAGGAUAACUCAGCAGAAGGACAUGAGGAUCACCCAUGUACUAUGAGUGAAUAAUAACGUCAC”, the “apparent Kd” value under setting [1] is 82.2 nM and the “apparent Kd” value under setting [2] worked out at 756 nM.
Regarding “AGAAACUACGAGAAGGACAUGUGGUCCAAAAUAAACAUGAGGAUCACCCAUGUAGGAUAUCGUAGUUUCAGGAUCGUGAGAUCA”, the “apparent Kd” value turned out to be 260 nM under setting [1] and 12.3 nM under setting [2].
As for “UGAUAGGACAGAGGAUAUACGGAUAGGAUCUACUAUCUUCUUCAAAUAACAUGAGGAUCACCCAUGUAGAAGGCUGUCCUAUCU”, the “apparent Kd” value came out at 15 nM under setting [1] and 33 nM under setting [2].
Regarding “AAUUGAAACGUAGGAUAUCGCACAAAUCUAAAACGAGAAGGACGUACAUGAGGAUCACCCAUGUUAAAUGGUGUAGAUUAGAUG”, the “apparent Kd” value under setting [1] turned out to be 543 nM and the “apparent Kd” value under setting [2] came to 636 nM.
Consider “AUCAGCUCGUCAGGAUAUACGUCACUGCGUCAGCAGUGUGGAAAGAUCACAUGAGGAUCACCCAUGUAGAAGGGACGAGCUGAU”, for which the “apparent Kd” value is, setting by setting: under setting [1], 36.2 nM; under setting [2], 279 nM.
As for “GCCGAUUAAGUGAGGAUAUACCUAUGGAUACAUAGGUAGAAGGCACAUGAGGAUCACCCAUGUUCCUCAUCGGC”, the “apparent Kd” value was 16.8 nM under setting [1] and 132 nM under setting [2].
The matching figures for “CCAAGAAUAGGAUAUACACGAUGUCAGCUUCUAUACAUCGCACAUGAGGAUCACCCAUGUAGAAGGGUUCUCUC”: 735 nM and 823 nM.
On to “AAUAUAGAAGGAUAUGCAGCCGUGAGCCAUAGAGGAGACGAACAUGAGGAUCACCCAUGUAGAAGGUCUCGAUU”, for which the “apparent Kd” value was determined as 13.1 nM under setting [1] and 12.4 nM under setting [2].
The matching figures for “GAAUAUUAGCAAGGAUAUCGGCUUACUAUAACUUUAUGCCCUGGGACAUGAGGAUCACCCAUGUACGAGAAGGUGCUUACUACA”: 18.9 nM and 29.4 nM.
As to “GCCUUAUCCGUCAGGAUAUACAGCUGUUAGUUGUUGUAGAAGGGACAUGAGGAUCACCCAUGUACGUACCAUUG”, the “apparent Kd” value under setting [1] was 19.2 nM and the “apparent Kd” value under setting [2] was determined as 22.2 nM.
The corresponding values for “UCGUGAGGGACAGGAUAUGGACAUGAGGAUCACCCAUGUACAUGGGAAUAUAUACUGAAUUUAUACUAGAAGGGUUACAUAAAU” are 21.6 nM and 16.1 nM.
The matching figures for “GUGUACAGAGGAUAUACAAUAGGAGUUACGAAAGUAACUUCACAUGAGGAUCACCCAUGUAGAAGGCUGUACAC”: 18.1 nM and 37.8 nM.
The matching figures for “ACACGGUAUGUAGGAUAUGCAUAGCAUUGCUAUGCAGAAGGACAUGAGGAUCACCCAUGUAUGUAUUCCAUACUAAUCCCGUGC”: 6.03 nM and 6 nM.
Turning to “CGACGAGUGGAGAAGGACUUUGACUAGUACAGGGUAGGAUAUCCACAUGAGGAUCACCCAUGUAGGAUACUUAUUGGGCCGCCU”, the “apparent Kd” value under setting [1] worked out at 10.3 nM and the “apparent Kd” value under setting [2] was 49 nM.
The corresponding values for “CACGAGCUAGGAUAUACAUGAGGAUCACCCAUGUAAGUCAUGCGGUCACAUCUGACAGGUAGAAGGAGCGCGUC” are 39.3 nM and 126 nM.
Turning to “GUCGUGUGAGGAUAUGAUUUUUAGGCGGGAUUGCGACUGCUUCAGAAGGCACAUGAGGAUCACCCAUGUAUGAA”, the “apparent Kd” value runs as follows: under setting [1], 11.3 nM; under setting [2], 38.8 nM.
Turning to “CACCGUUAAGGAGGAUAUCGUACAUGAGGAUCACCCAUGUAAUAAAUGAGAAUUUCGGAUGUAUGCGAGAAGGCCUAAAUCGGC”, the “apparent Kd” value reads like this: under setting [1], 49.5 nM; under setting [2], 42 nM.
Consider “GACUGCUGAGGAUAUACAUGAGGAUCACCCAUGUGCUUCAGCUACGAAAGUAGCAUUGGUAGAAGGUAGUAGUC”, for which the “apparent Kd” value runs as follows: under setting [1], 12.4 nM; under setting [2], 22.4 nM.
With “GGCGAACGGGCUUACAUGAGGAUCACCCAUGUAGACUCAUGGUAGGAUAUGCUGUACAAAGUACAGCAGAAGGGCCGGUGAGCU”, the “apparent Kd” value under setting [3] was determined as 89.1 nM and the “apparent Kd” value under setting [4] is 43.5 nM.
The corresponding values for “CGUUGUUCCGCAGGAUAUGCAUUGGAUUACAAUGCAGAAGGGCGAUAACAUGAGGAUCACCCAUGUGUGGACAAUGAGGAAGAG” are 792 nM and 55.2 nM.
Take “UCGGCCGCUGGGUUGUACGAUGACAGAAGGGCACACCGGGUGCCGCACAUGAGGAUCACCCAUGUGCAGGAUAUGUCAUCCUGA”: the “apparent Kd” value by setting is: under setting [1], 11.1 nM; under setting [2], 8.25 nM.
Take “AACGAGCAGUAGAAGGCAUGUCUACGGACAUGAGGAUCACCCAUGUUGUGACUCCGAAAGGAGCGUGAGGAUAUACUGCUCAAA”: the “apparent Kd” value reads like this: under setting [3], 91.9 nM; under setting [4], 14.3 nM.
“UCUGGUCGAGGAUAUACGUGACGUGCUUCGGCACGAGGUCUACAUGAGGAUCACCCAUGUAGAAGGCGACCAGA”: the “apparent Kd” value runs as follows: under setting [1], 17.1 nM; under setting [2], 48 nM.

The apparent Kd is a dissociation constant that holds for the conditions of the assay.
